High-throughput results deposited in PubChem by several laboratories.
A selection: hits, their analogues and other compounds. The true share with any hit is near 9.8%.
PMI act: phosphomannose isomerase (human) activation | AID 1214 | purified human PMI, coupled resazurin fluorescence, 20 min; active compounds read high; 1 = vehicle control, 0 substrate-free wells | 0.005% of 190,000 active | activation factor at 20 µM;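 active = activation factor of 2 or more at 20 µM, relative to plate controls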
Target sequence (P34949 whole entry, looked up): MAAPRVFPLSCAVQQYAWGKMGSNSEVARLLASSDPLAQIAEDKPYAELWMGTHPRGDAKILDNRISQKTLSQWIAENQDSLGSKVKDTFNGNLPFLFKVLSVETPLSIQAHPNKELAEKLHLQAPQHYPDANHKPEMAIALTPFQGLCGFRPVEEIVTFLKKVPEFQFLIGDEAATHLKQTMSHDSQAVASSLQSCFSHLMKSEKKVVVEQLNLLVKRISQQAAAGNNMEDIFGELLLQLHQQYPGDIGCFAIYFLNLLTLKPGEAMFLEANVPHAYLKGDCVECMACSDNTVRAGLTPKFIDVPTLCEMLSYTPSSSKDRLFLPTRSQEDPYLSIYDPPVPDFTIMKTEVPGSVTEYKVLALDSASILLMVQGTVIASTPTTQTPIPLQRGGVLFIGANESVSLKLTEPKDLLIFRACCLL
Calpain2 inh: blocks pig calpain II enzyme activity; purified calpain II, fluorogenic peptide substrate, 30 min; inhibition, % at 16 µM; 0.37% of 220,000 active;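 active = inhibition above about 50%, limit read from the data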
Lmaj promast: inhibitors of Leishmania major promastigote growth; Leishmania major promastigotes, resazurin fluorescence viability; inhibition, % at 10 µM; 9% of 200,000 active; AID 1063; in the data active = inhibition above about 50%;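 note: promastigotes grown with compound for 44 hours at 28 °C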
WT yeast gro inh: growth inhibition of WT yeast, mitochondrial fusion screen; inhibition, % at 10 µM; mitochondrial fusion phenotypic screen, WT strain; 2.1% of 190,000 active; in the data active = inhibition above about 58%; tested in S. cerevisiae
Rad51 HR inh: blocks human Rad51 in homologous recombination; Q06609; hRad51 DNA strand exchange, fluorescence dequenching; 0.085% of 200,000 active; inhibition, % at 10 µM;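 active = inhibition above 40% at the single screening dose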;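 note: 0% = DMSO control wells and 100% = blanks with heterologous ssDNA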
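Assay system: Human Rad51 nucleoprotein filaments preassembled on unlabelled ssDNA | Reagent: Donor/quencher-labelled 47-bp dsDNA substrate | Doses: One concentration, 10 µM final | Times: 37 °C 15-min filament assembly, 30-min compound preincubation, 15-min exchange | Technique: Fluorescein emission 520 nm, excitation 485 nm | Benchmarks: Plate control and blank wells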
PMI act satM6P: PMI (human) activation, high substrate; P34949; coupled PMI enzyme assay, resazurin fluorescence, 20 min; active compounds read high; 1 = untreated enzyme, 0 = substrate-free blank; activation factor at 20 µM; 0.34% of 190,000 active; AID 1216;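 active = activation factor of 2 or more at 20 µM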
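Material: human phosphomannose isomerase with PGI, G6PDH, diaphorase coupling enzymes / Reagent: Man-6-P substrate 1.0 mM / Dosing: single compound dose of 20 µM, 1% DMSO final / Incubation: enzyme reaction with compound 20 min at room temperature / Signal: resorufin fluorescence (Ex 544/Em 590 nm) from resazurin via diaphorase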
The depositor's hits bear a star.

COC(=O)c1ccc(NC(=O)CN2CCN(c3ccc(Cl)cc3)CC2)cc1 was read as PMI act 0.9, Calpain2 inh -8, Lmaj promast -4, WT yeast gro inh -10, Rad51 HR inh 16 and PMI act satM6P 1.
CC(=O)c1cc(CN2CCN(CCC(C)C)C(CCO)C2)cs1 (stereo not drawn) was read as Calpain2 inh -5.
CC(=O)C1=C(C)NC(SCC(=O)c2ccc(Cl)c(Cl)c2)=C(C#N)C1c1ccco1 (stereo not drawn) was read as PMI act 1.3, Lmaj promast 78*, Rad51 HR inh -17 and PMI act satM6P 1.3.
Screening Cc1c(C(=O)C(=O)NCc2ccco2)c2ccccc2n1C returned PMI act 0.9, Calpain2 inh 14, Lmaj promast 0, WT yeast gro inh -14, Rad51 HR inh 9 and PMI act satM6P 0.9.
`CCOC(=O)c1c(C)oc2cc(Br)c(OC)cc12` gave PMI act 1, Calpain2 inh -13, Lmaj promast 2, WT yeast gro inh 11, Rad51 HR inh 8 and PMI act satM6P 1.
Screening COC(CNC(=O)c1ccc(N2CCc3ccccc32)c([N+](=O)[O-])c1)OC returned PMI act 1, Calpain2 inh 6, Lmaj promast 96*, WT yeast gro inh -25, Rad51 HR inh 7 and PMI act satM6P 1.
For O=[N+]([O-])c1ccc(C2(O)CN(c3ccccc3)C3=[N+]2CCS3)cc1 (stereo not drawn) the results were PMI act 1, Calpain2 inh 23, Lmaj promast -6, WT yeast gro inh 9, Rad51 HR inh 2 and PMI act satM6P 1.
Screening Nc1cc([N+](=O)[O-])ccc1N1C(=O)CCCC1=O returned Calpain2 inh 21 and Rad51 HR inh 1.
`COc1ccc(OC)c(/C(O)=C/C(=O)C(=O)Nc2cc(C)cc(C)c2)c1` gave PMI act 1.1, Calpain2 inh -114, Lmaj promast 35, WT yeast gro inh 10, Rad51 HR inh -5 and PMI act satM6P 1.2.
CC(C)(C)NCCOc1ccc2ccccc2c1 was read as PMI act 1.1, Calpain2 inh -14, Lmaj promast 11, WT yeast gro inh 6, Rad51 HR inh 5 and PMI act satM6P 1.
Screening Cc1ccc(Cn2ccc(NC(=O)c3cc(-c4cccc(Cl)c4)on3)n2)cc1 returned PMI act 0.9, Calpain2 inh 21, Lmaj promast 76*, WT yeast gro inh 1, Rad51 HR inh 5 and PMI act satM6P 0.9.
Screening COc1ccc(CC2(CO)CCN(C/C=C/c3ccccc3OC)CC2)cc1 returned Calpain2 inh -22, Lmaj promast 87*, WT yeast gro inh 21 and Rad51 HR inh 3.
For O=C(C1=C[C@@H](c2ccc(C(F)(F)F)cc2)C[C@@H](OCc2ccc(CO)cc2)O1)N1CCN(Cc2ccc3c(c2)OCO3)CC1 the results were PMI act 0.9, Calpain2 inh 37, Lmaj promast 56*, WT yeast gro inh 37, Rad51 HR inh 7 and PMI act satM6P 0.9.
For c1ccc(CN2CCN(C(c3ccccc3)c3nnnn3Cc3ccccc3)CC2)cc1 (stereo not drawn) the results were PMI act 1.1, Calpain2 inh 7, Lmaj promast 33, WT yeast gro inh 5, Rad51 HR inh 0 and PMI act satM6P 1.1.
Screening Cn1c(SCC(=O)NNC(=O)Cc2ccccc2)nc2ccccc2c1=O returned PMI act 1.1, Calpain2 inh -6, Lmaj promast -2, WT yeast gro inh 6, Rad51 HR inh 10 and PMI act satM6P 1.
For O=C(CN(c1ccccc1)S(=O)(=O)c1ccccc1)N1CCN(Cc2ccc3c(c2)OCO3)CC1 the results were PMI act 0.9, Calpain2 inh 10, Lmaj promast 72*, WT yeast gro inh 23, Rad51 HR inh 1 and PMI act satM6P 0.9.
Screening COCCCNCCOc1cc(C(C)C)ccc1C returned PMI act 0.7, Calpain2 inh 17, Lmaj promast 91*, WT yeast gro inh -1, Rad51 HR inh -15 and PMI act satM6P 0.8.
`CCOC(=O)c1c(NC(=O)CN2CCCc3ccccc32)sc(C)c1C` gave PMI act 0.9, Calpain2 inh 7, Lmaj promast -1, WT yeast gro inh 8, Rad51 HR inh -2 and PMI act satM6P 1.
